Experimental data from different studies.
Each line is one published result; the experiments were not run side by side.
Target: Serine/threonine-protein kinase TAO2 (TAOK2, Homo sapiens, UniProt Q9UL54)
Sequence (Q9UL54 1-1235, as in one of the studies): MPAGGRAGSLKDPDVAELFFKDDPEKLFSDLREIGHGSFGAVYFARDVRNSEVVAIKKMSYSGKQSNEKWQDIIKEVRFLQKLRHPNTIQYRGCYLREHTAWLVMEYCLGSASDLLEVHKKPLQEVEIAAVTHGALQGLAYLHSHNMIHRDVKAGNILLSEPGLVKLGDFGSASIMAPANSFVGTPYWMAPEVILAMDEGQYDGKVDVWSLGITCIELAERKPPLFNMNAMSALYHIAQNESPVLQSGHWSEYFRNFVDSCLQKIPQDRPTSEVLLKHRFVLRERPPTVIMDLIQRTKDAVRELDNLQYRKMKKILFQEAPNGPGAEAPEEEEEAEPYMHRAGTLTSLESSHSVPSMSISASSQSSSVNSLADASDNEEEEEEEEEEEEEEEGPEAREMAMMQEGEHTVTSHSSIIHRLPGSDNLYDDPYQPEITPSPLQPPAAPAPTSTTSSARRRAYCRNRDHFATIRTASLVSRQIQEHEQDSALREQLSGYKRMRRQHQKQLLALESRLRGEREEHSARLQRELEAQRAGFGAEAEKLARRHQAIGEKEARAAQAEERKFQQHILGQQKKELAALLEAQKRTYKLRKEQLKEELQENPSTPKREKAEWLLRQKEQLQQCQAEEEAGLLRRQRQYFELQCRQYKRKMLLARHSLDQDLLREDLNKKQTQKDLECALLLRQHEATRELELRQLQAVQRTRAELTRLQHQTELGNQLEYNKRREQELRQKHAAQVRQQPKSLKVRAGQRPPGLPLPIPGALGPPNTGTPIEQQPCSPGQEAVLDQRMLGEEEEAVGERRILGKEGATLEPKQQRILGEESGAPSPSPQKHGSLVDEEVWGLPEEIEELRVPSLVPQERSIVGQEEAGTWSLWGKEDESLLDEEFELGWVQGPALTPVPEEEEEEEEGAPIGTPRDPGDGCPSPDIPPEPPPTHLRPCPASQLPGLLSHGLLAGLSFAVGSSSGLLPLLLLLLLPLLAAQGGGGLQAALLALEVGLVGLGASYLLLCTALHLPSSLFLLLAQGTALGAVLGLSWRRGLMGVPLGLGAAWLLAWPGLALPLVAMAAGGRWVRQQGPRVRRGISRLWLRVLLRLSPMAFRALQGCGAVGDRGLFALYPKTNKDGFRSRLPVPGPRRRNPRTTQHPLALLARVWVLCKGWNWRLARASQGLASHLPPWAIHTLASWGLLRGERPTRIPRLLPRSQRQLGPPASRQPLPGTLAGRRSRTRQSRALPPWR

`Cc1cnc(Nc2ccc(C(=O)N3CCC(N4CCCC4)CC3)cc2)nc1-c1cc2ccccc2s1` has a remaining binding of 29% (binding, competition with immobilised ligand; 1 µM).
With `CC1CCCN1c1nccc(-c2cnn3ncccc23)n1` (stereo not shown) the remaining binding was 100% (binding; 1 µM).
For `O=C(c1ccc(Nc2ncc(Cl)c(-c3cc4ccccc4s3)n2)cc1)N1CCC(N2CCCC2)CC1`, the remaining binding was 66% (binding, competition with immobilised ligand; 1 µM).
`COc1cnc(Nc2cccc(S(N)(=O)=O)c2)nc1N1CCN(c2ccccc2)C(=O)C1` has a remaining binding of 95% (binding, competition with immobilised ligand; 1 µM).
`CN(CCCC(F)(F)F)c1nccc(-c2cnn3ncccc23)n1` gave a remaining binding of 100% (binding; 1 µM).
For `O=C(NCCCN1CCOCC1)c1ccc(Nc2nccc(-c3cc4ccccc4s3)n2)cc1`, the remaining binding was 80% (binding, competition with immobilised ligand; 1 µM).
`CC(=O)Nc1c(C(C)=O)c(=O)n(C)c2nc(-c3ccc(Cl)cc3Cl)c(-c3ccc(Cl)cc3)cc12` has a remaining binding of 88% (cell-free assay, competition with immobilised ligand; 1 µM).
For `O=C(Nc1c[nH]nc1C(=O)NC1CCNCC1)c1cc(F)cc(F)c1`, the remaining binding was 61% (binding, competition with immobilised ligand; 1 µM).
For `Cc1nc(Cc2cccc(C(F)(F)F)c2)sc1-c1ccc(C(N)=O)nc1`, the remaining binding was 86% (cell-free assay, competition with immobilised ligand; 1 µM).
`c1cncc(-c2cccc(Nc3nccc(NC4CCCCC4)n3)c2)c1` has a remaining binding of 94% (binding, competition with immobilised ligand; 10 µM).
`CN(C)c1nccc(-c2cnn3ncccc23)n1` has a remaining binding of 85% (binding; 1 µM).
For `Cn1nc(C(=O)NCc2ccc(C(=O)O)cc2)cc1-c1ccc2[nH]ccc2c1`, the remaining binding was 82% (cell-free assay, competition with immobilised ligand; 0.1 µM).
The remaining binding of `C=CC(=O)N1CCC(C(=O)NCC(=O)N2CCN(c3nc(-c4cnc(N)nc4C(F)F)nc(N4CCOCC4)n3)CC2)CC1` is reported as 72% (binding, competition with immobilised ligand; 1 µM).
`CNC(=O)[C@@H]1CC[C@@H](n2c(-c3ccc4cnccc4c3)nc3ccc(C(=O)NCc4cccc(C(N)=O)c4)cc32)C1` has a remaining binding of 98% (binding, competition with immobilised ligand; 1 µM).
With `CN(c1nccc(-c2cnn3ncccc23)n1)C1CC1` the remaining binding was 100% (binding; 1 µM).
`CCOC(=O)c1cc2cc(-c3cc(C(=O)NCc4ccc(C(=O)O)cc4)nn3C)ccc2[nH]1` has a remaining binding of 90% (cell-free assay, competition with immobilised ligand; 0.1 µM).
`CN(C)c1nccc(-c2cnc3ncccn23)n1` gave a remaining binding of 76% (binding; 1 µM).
`Cc1nc(C2CCN(C(=O)c3ccc(OC(F)(F)F)cc3N)CC2)c2ncc(N3CCN(C)CC3)cc2n1` gave a remaining binding of 100% (cell-free assay, competition with immobilised ligand; 1 µM).
For `Cc1cnn2ncc(-c3ccnc(N(C)C)n3)c2c1`, the remaining binding was 94% (binding; 1 µM).
`CNCc1ccccc1-c1csc([C@H](C)Nc2nc(C)nc3cc(OC)c(OC)cc23)c1` has a remaining binding of 90% (cell-free assay, competition with immobilised ligand; 1 µM).
With `N[C@@H]1CCN(c2nccc(-c3cnn4ncccc34)n2)C1` the remaining binding was 100% (binding; 1 µM).
`FC(F)(F)Oc1cccc(-c2cnc3ccc(-c4ccncc4)nn23)c1` gave a remaining binding of 100% (binding, competition with immobilised ligand; 5 µM).
